Activity calls are given as the source filed them. The calls are words filed in the database; no cut-off is given here.
What was measured:
LNCaP [1] = assay: Cytotoxic activity against human LNCAP cells after 24 hrs by MTT assay; type: functional, cell-based
How it was run: (§1)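 MTT assay; log-phase cells seeded at 10^4 cells/well in DMEM, allowed to attach for 24 h at 37 °C, 5% CO2. Compounds dissolved in DMSO/water (1:1) and tested at 0.1–100 µM (1:2 serial dilutions), four replicates per condition. MTT at 0.5 mg/ml final added 4 h before end; dissolved in 0.1 N HCl/isopropanol, A545 read. Untreated cells as 100% growth, blank subtracted; IC50 as mean ± SD of 3–4 independent experiments.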

A-431 [2] = assay: Cytotoxic activity against human A431 cells after 48 hrs by MTT assay; type: functional, cell-based; settings: A-431, 48 h; how it was run: as §1
MCF7 [3] = assay: Cytotoxic activity against human MCF7 cells after 24 hrs by MTT assay; type: functional, cell-based; settings: MCF7, 24 h; how it was run: as §1
LNCaP [4] = assay: Cytotoxic activity against human LNCAP cells after 48 hrs by MTT assay; type: functional, cell-based; how it was run: as §1
HT-29 [5] = assay: Cytotoxic activity against human HT-29 cells after 48 hrs by MTT assay; type: functional, cell-based; settings: HT-29, 48 h; how it was run: as §1
A549 [6] = assay: Cytotoxic activity against human A549 cells after 24 hrs by MTT assay; type: functional, cell-based; settings: A549, 24 h; how it was run: as §1
HT-29 [7] = assay: Cytotoxic activity against human HT-29 cells after 24 hrs by MTT assay; type: functional, cell-based; settings: HT-29, 24 h; how it was run: as §1
HeLa [8] = assay: Cytotoxic activity against human HeLa cells after 24 hrs by MTT assay; type: functional, cell-based; how it was run: as §1
MCF7 [9] = assay: Cytotoxic activity against human MCF7 cells after 48 hrs by MTT assay; type: functional, cell-based; settings: MCF7, 48 h; how it was run: as §1
A-431 [10] = assay: Cytotoxic activity against human A431 cells after 24 hrs by MTT assay; type: functional, cell-based; settings: A-431, 24 h; how it was run: as §1
HepG2 [11] = assay: Cytotoxic activity against human HepG2 cells after 48 hrs by MTT assay; type: functional, cell-based; settings: HepG2, 48 h; how it was run: as §1
HepG2 [12] = assay: Cytotoxic activity against human HepG2 cells after 24 hrs by MTT assay; type: functional, cell-based; settings: HepG2, 24 h; how it was run: as §1
A549 [13] = assay: Cytotoxic activity against human A549 cells after 48 hrs by MTT assay; type: functional, cell-based; settings: A549, 48 h; how it was run: as §1
HeLa [14] = assay: Cytotoxic activity against human HeLa cells after 48 hrs by MTT assay; type: functional, cell-based; how it was run: as §1
[15] = Inhibition of PI3K/Akt signalling pathway in human LNCAP cells at cytotoxic IC50 after 24 hrs by immunoblot; type: cell-based
How it was run: (§2)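 Cells dosed at their cytotoxic IC50 and lysed 24 h later (A431 also sampled over time) in ice-cold HEPES pH 7.5 buffer with phosphatase/protease inhibitors and 0.5% Triton X-100. 50 µg protein per lane on 10% SDS–PAGE, transferred to nitrocellulose, blocked in 5% milk/TBS-T. Probed overnight at 4 °C with anti-pAkt (Ser473; 1:1000) and β-actin loading control; HRP secondary, ECL detection. Untreated cells as control.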

HeLa [16] = assay: Cytotoxic activity against human HeLa cells assessed as cell viability at 10 uM after 24 hrs by trypan blue exclusion method; type: functional; settings: read-out: Activity
How it was run: (§3)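 Trypan blue exclusion after 24 h compound exposure. Medium collected, attached cells trypsinized and pooled with it, then centrifuged at 1200 rpm for 5 min. Pellet resuspended in PBS with 0.2% trypan blue. 200–300 cells counted per experiment in three separate experiments. Viability is the percentage of viable cells over total cells, taken as the mean.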

LNCaP [17] = assay: Cytotoxic activity against human LNCAP cells assessed as cell viability at 10 uM after 24 hrs by trypan blue exclusion method; type: functional; settings: read-out: Activity; how it was run: as §3
[18] = Inhibition of PI3K/Akt signalling pathway in human HeLa cells at cytotoxic IC50 after 24 hrs by immunoblot; type: cell-based; how it was run: as §2
A-431 [19] = assay: Cytotoxic activity against human A431 cells assessed as cell viability at 5 uM after 24 hrs by trypan blue exclusion method; type: functional; settings: A-431, 24 h, read-out: Activity; how it was run: as §3
MCF7 [20] = assay: Cytotoxic activity against human MCF7 cells assessed as cell viability at 10 uM after 24 hrs by trypan blue exclusion method; type: functional; settings: MCF7, 24 h, read-out: Activity; how it was run: as §3
[21] = Inhibition of PI3K/Akt signalling pathway in human A431 cells at cytotoxic IC50 after 24 hrs by immunoblot; type: cell-based; settings: A-431; how it was run: as §2
[22] = Inhibition of PI3K/Akt signalling pathway in human MCF7 cells at cytotoxic IC50 after 24 hrs by immunoblot; type: cell-based; how it was run: as §2
[23] = Inhibition of PI3K/Akt signalling pathway in human A431 cells at cytotoxic IC50 after 2 to 24 hrs by immunoblot; type: cell-based; settings: A-431, TDE = time-dependent effect; how it was run: as §2

| SMILES | IC50 (LNCaP [1]) [µM] | IC50 (A-431 [2]) [µM] | IC50 (MCF7 [3]) [µM] | IC50 (LNCaP [4]) [µM] | IC50 (HT-29 [5]) [µM] | IC50 (A549 [6]) [µM] | IC50 (HT-29 [7]) [µM] | IC50 (HeLa [8]) [µM] | IC50 (MCF7 [9]) [µM] | IC50 (A-431 [10]) [µM] | IC50 (HepG2 [11]) [µM] | IC50 (HepG2 [12]) [µM] | IC50 (A549 [13]) [µM] | IC50 (HeLa [14]) [µM] | viability at 10 µM (HeLa [16]) [%] | viability at 10 µM (LNCaP [17]) [%] | viability at 5 µM (A-431 [19]) [%] | viability at 10 µM (MCF7 [20]) [%] | inhibition [21] | further results |
| --- | --- | --- | --- | --- | --- | --- | --- | --- | --- | --- | --- | --- | --- | --- | --- | --- | --- | --- | --- | --- |
| COc1ccc(C#CC(=O)[C@H]2CC[C@H]3[C@@H]4CC=C5C[C@@H](O)CC[C@]5(C)[C@H]4CC[C@]23C)cc1 | > 50 | > 50 | > 50 | 47.6 | > 50 | > 50 | > 50 | > 50 | > 50 | > 50 | > 50 | > 50 | > 50 | 26.7 |  |  |  |  |  |  |
| Cc1cc(C#CC(=O)[C@H]2CC[C@H]3[C@@H]4CC=C5C[C@@H](O)CC[C@]5(C)[C@H]4CC[C@]23C)ccc1F | > 50 | > 50 | 17.6 | 38.4 | 26.7 | 40.1 | > 50 | > 50 | 11.3 | > 50 | > 50 | > 50 | 28.2 | > 50 |  |  |  |  |  |  |
| C[C@]12CC[C@H](O)CC1=CC[C@@H]1[C@@H]2CC[C@]2(C)C(=O)CC[C@@H]12 [PRASTERONE] | > 50 | > 50 | > 50 | > 50 | > 50 | 47.8 | > 50 | > 50 | > 50 | > 50 | > 50 | > 50 | 47.8 | > 50 |  |  |  |  |  |  |
| C[C@]12CC[C@H]3[C@@H](CC=C4C[C@@H](O)CC[C@@]43C)[C@@H]1CC[C@@H]2C(=O)C#Cc1ccccc1C(F)(F)F | 7.9 | 1.78 | 13.5 | 5.44 | 9.87 | 15.8 | 24.6 | 13.8 | 4.42 | 4.21 | 12.6 | 38.4 | 6.3 | 3.85 | 70.8 | 0 | 0 | 18.9 | Active | inhibition [15]: Active; inhibition [18]: Active; inhibition [22]: Active |
| C[C@]12CC[C@H]3[C@@H](CC=C4C[C@@H](O)CC[C@@]43C)[C@@H]1CC[C@@H]2C(=O)C#Cc1cccc(C(F)(F)F)c1 | 26.2 | 0.54 | 31.4 | 17.4 | 26.4 | 29.3 | > 50 | 25.1 | 18.6 | 2.28 | 16.4 | 45.7 | 20.7 | 8.34 | 92.5 | 92.1 | 0 | 94.2 | Active | inhibition [23]: tde |
| C[C@]12CC[C@H]3[C@@H](CC=C4C[C@@H](O)CC[C@@]43C)[C@@H]1CC[C@@H]2C(=O)C#Cc1ccc(F)cc1 | 12.4 | 2.18 | > 50 | 10.8 | 44.7 | > 50 | > 50 | > 50 | > 50 | 7.16 | > 50 | > 50 | 40.6 | 43.7 | 98.4 | 25.6 | 28.6 | 90.4 | Active |  |
| C[C@]12CC[C@H]3[C@@H](CC=C4C[C@@H](O)CC[C@@]43C)[C@@H]1CC[C@@H]2C(=O)C#Cc1cccc(F)c1 | 14.7 | 45.3 | 28.4 | 9.48 | 28.6 | > 50 | > 50 | 21.4 | 14.7 | > 50 | > 50 | > 50 | 24.9 | 6.44 |  |  |  |  |  |  |
| C#Cc1cccc(C#CC(=O)[C@H]2CC[C@H]3[C@@H]4CC=C5C[C@@H](O)CC[C@]5(C)[C@H]4CC[C@]23C)c1 | 19.1 | 1.52 | 11.2 | 16.9 | > 50 | > 50 | > 50 | > 50 | 5.15 | 4.85 | 17.9 | 42.6 | 20.2 | > 50 | 93.2 | 90.3 | 0 | 0 | Active | inhibition [22]: Active |
| Cc1cc(C)c(C#CC(=O)[C@H]2CC[C@H]3[C@@H]4CC=C5C[C@@H](O)CC[C@]5(C)[C@H]4CC[C@]23C)cc1C | > 50 | 12.5 | 39 | 46.2 | > 50 | > 50 | > 50 | > 50 | 7.78 | 39.3 | 48.6 | > 50 | > 50 | 32.4 |  |  |  |  |  |  |
| COc1ccc(C#CC(=O)[C@H]2CC[C@H]3[C@@H]4CC=C5C[C@@H](O)CC[C@]5(C)[C@H]4CC[C@]23C)c(C)c1 | 41.7 | 13.7 | 44.1 | 30.8 | 22.7 | 44.3 | 48.4 | > 50 | 18.8 | 44.1 | 45.7 | > 50 | 30.5 | 23.6 |  |  |  |  |  |  |

Reference: ChEMBL document CHEMBL3352373, “Design and synthesis of 21-alkynylaryl pregnenolone derivatives and evaluation of their anticancer activity” (Bioorg Med Chem, 2014)
